Screens: PubChem, The Scripps Research Institute Molecular Screening Center
M5 PAM – potentiates acetylcholine response at human M5 receptor; activation, % at 3 µM; 360,000 compounds, 0.3% hits; CHO-K1 hM5, Fluo-8 calcium, ACh EC20 PAM; 0% = ACh EC20, 100% = ACh EC100; P08912;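 active = activation above the run cutoff, the mean activation of all test compounds plus 3 SD, cut at about 18% in these data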
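System: CHO-K1 hM5 cells. Reagent: acetylcholine, EC20 level. Compound dosing: single dose, 3 µM nominal final test concentration. Timing: Post-acetylcholine fluorescence recording 140 s. Detection: Fluo-8 calcium fluorescence. Read-out: % activation, ACh-normalized. Benchmarks: ACh EC20 and EC100 wells. Repeats: singlicate, one well per test compound.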
CHRM1 antagonist – blocks human M1 muscarinic receptor. 360,000 compounds, 1.3% hits. CHO-K1 hM1, Fluo-8 calcium fluorescence, ACh EC80 antagonist. P11229. inhibition, % at 3 µM;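 active = percent inhibition above its own plate's cutoff, namely the mean of that plate's compound wells plus 3 SD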;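 note: peak over basal fluorescence ratio during 140 s after agonist addition; 0% = ACh EC80 plus DMSO and 100% = DMSO alone without agonist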
Target sequence (P11229 whole entry, looked up): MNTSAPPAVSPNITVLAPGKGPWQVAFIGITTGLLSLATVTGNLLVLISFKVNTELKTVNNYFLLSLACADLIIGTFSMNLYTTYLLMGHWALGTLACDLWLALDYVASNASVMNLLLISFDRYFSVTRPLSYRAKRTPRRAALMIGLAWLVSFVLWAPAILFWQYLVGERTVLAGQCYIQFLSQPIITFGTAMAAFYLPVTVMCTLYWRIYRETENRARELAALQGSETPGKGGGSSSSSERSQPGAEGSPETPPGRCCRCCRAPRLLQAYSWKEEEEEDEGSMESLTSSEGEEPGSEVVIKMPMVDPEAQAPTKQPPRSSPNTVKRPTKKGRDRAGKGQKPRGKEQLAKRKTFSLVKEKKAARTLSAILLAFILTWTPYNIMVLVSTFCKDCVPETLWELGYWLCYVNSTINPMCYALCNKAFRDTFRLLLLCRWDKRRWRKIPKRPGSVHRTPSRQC
CHRM5 antagonist – CHRM5 antagonism in calcium assay; P08912; CHO-hM5 cells, Fluo-8 calcium fluorescence, ACh EC80; inhibition, % at 3 µM; 360,000 compounds, 0.59% hits;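 active = inhibition above a per-plate cutoff, the mean of that plate's test compounds plus 3 SD, cut at about 27% in these data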;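 note: 0% = acetylcholine EC80 with DMSO and 100% = DMSO without agonist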
CHRM1 agonist – activates human CHRM1 receptor. AID 588814. 360,000 compounds, 0.33% hits. P11229. activation, % at 3 µM. CHO-K1 hM1, Fluo-8 calcium fluorescence, agonist mode; 0% DMSO, 100% acetylcholine EC100;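 active = activation above the run's mean compound activation plus 3 SD, cut at about 16% in these data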;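 note: peak over basal fluorescence ratio within a 140 s kinetic read after compound addition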
CHRM5 agonist – CHRM5 agonism in calcium assay; AID 624037; activation, % at 3 µM; P08912; CHO-K1 hM5 cells, Fluo-8 calcium fluorescence; 0% DMSO wells, 100% maximal acetylcholine response; 360,000 compounds, 0.19% hits;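 active = activation above the run's mean over test compounds plus 3 SD, cut at about 23% in these data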;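 note: signal is peak over basal fluorescence ratio across the kinetic read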
M1 PAM – human CHRM1 positive allosteric modulation; P11229; CHO-K1 hM1, Fluo-8 calcium fluorescence, ACh EC20; 0% = ACh EC20, 100% = maximal ACh; activation, % at 3 µM; 360,000 compounds, 0.088% hits; in the data active = activation above about 19%, passing the limit was not always enough
* hit, by the source's call; . = not tested or not shown. An excerpt weighted towards active compounds, which were near 2.2% of everything screened.

SMILES | M5 PAM | CHRM1 antagonist | CHRM5 antagonist | CHRM1 agonist | CHRM5 agonist | M1 PAM
Cc1cccc(C)c1NC(=O)C1CCCN(CCCc2ccccc2)C1 (stereo unspecified) | -34 | 97* | 22 | -7 | -11 | -24
COC1CCCN(C(=O)c2ccc(OC3CCN(CCc4ccccc4)CC3)cc2)C1 (stereo unspecified) | -14 | -1 | 12 | -7 | -14 | 0
CCN(CC)CCSc1nnc2c3ccccc3n(Cc3ccccc3)c2n1 | -24 | 51* | 19 | -6 | -18 | -22
Nc1ccc2nc(SCC(=O)Nc3ccc(N4CCOCC4)c(Cl)c3)sc2c1 | -21 | 4 | 27* | 2 | 5 | -5
CCCN1CCN(CCCNC(=O)c2ccc3c(c2)NC(=O)c2ccccc2S3)CC1 | 0 | 42* | 4 | -5 | -9 | -20
COc1ccc(C(C(=O)NCc2ccccc2)N(Cc2ccco2)C(=O)c2cnccn2)cc1 (stereo unspecified) | -13 | 6 | 23 | -2 | 3 | -3
O=C(Nc1ccc(N2CCOCC2)cc1)Nc1ccc2nc(-c3ccco3)c(-c3ccco3)nc2c1 | -18 | 33* | 9 | -2 | 6 | -15
O=C(Nc1ccc(F)c(Cl)c1)c1cc(C2CCCN(C(=O)CCc3ccccc3)C2)on1 (stereo unspecified) | -2 | -5 | 1 | -3 | 0 | 0
CC(CC(=O)N(C)c1c(N)n(Cc2ccccc2)c(=O)[nH]c1=O)c1ccccc1 (stereo unspecified) | -3 | 28* | 10 | -1 | 1 | -10
Cc1onc(-c2c(F)cccc2Cl)c1C(=O)N1CCOC12CCCCC2 | -2 | -2 | 5 | -9 | -2 | 1
CC(C)(c1ccccc1)c1ccc(OCC(O)CN2CCCC2)cc1 (stereo unspecified) | 5 | -4 | 0 | -6 | -12 | -8
COc1ccc(CN2CCC(Cc3ccccc3)CC2)c(C)c1C | -3 | 33* | 9 | -8 | -8 | -25
CCNC(=S)NNC(=O)CC(C)C | 7 | 0 | -6 | -8 | -2 | 14
CC(NC(=O)c1ccccc1SCC(=O)N1CCCC1)c1ccc(F)cc1 (stereo unspecified) | -2 | -9 | 1 | -2 | -1 | 8
O=C(NC1CC1)c1ccc(-c2cnc3cccnn23)cc1 | -2 | -6 | 6 | -1 | 0 | 3
Cc1ccc(C(C)C)cc1S(=O)(=O)Nc1cccnc1 | 2 | -8 | 3 | -2 | -1 | 4
O=C(NCCN1CCC(n2c(=O)[nH]c3ccccc32)CC1)c1cccs1 | -1 | . | -6 | . | -4 | .
CC(C)(C)NC(=O)NC(=O)COC(=O)C1=COCCO1 | 36* | 8 | -3 | 0 | 2 | -2
Cc1ccc(NC2=C(Cl)C(=O)c3ccccc3C2=O)cc1 | -7 | 13 | 9 | -9 | -2 | -8
Nc1nc(CN2CCCCCC2)nc(Nc2ccccc2)n1 | 3 | -10 | 3 | -4 | -7 | 7
CCn1nc(C(=O)OCC(=O)NC(C)C)c2ccccc2c1=O | 10 | 4 | 5 | -6 | 1 | 5
CN1CCN(c2nc(-c3cccs3)cc(C(F)(F)F)n2)CC1 | -23 | 71* | 18 | -4 | -5 | -21
COc1ccc(CCN(C)C(=O)c2cc(-c3ccccc3)nc3ccccc23)cc1OC | -2 | 5 | 14 | -3 | 2 | 0
Cc1c(N2C(=O)/C(=C/c3ccccc3)SC2=S)c(=O)n(-c2ccccc2)n1C | 3 | 13 | -2 | -5 | -7 | -22
Cn1c(CN2CCN(c3cccc(Cl)c3)CC2)nc2ccccc21 | -3 | 26* | 2 | -7 | -1 | -15
SMILES | M5 PAM | CHRM1 antagonist | CHRM5 antagonist | CHRM1 agonist | CHRM5 agonist | M1 PAM
CC(C)n1cnc2c(N(C)c3ccccc3)nc(N(CCN(C)C)Cc3ccccc3)nc21 | -11 | 8 | 34* | -4 | -9 | 8
CN(C)C/C=C/C(O)(c1ccccc1)c1ccccc1 | -36 | 97* | 45* | -7 | -19 | -26
Cc1ccc(N(C)C(=O)c2cc(S(=O)(=O)N3CCCC3)cn2C)cc1 | -9 | 8 | 7 | -3 | 1 | -5
Cc1ccc(S(=O)(=O)N2CCCCC2c2cccnc2)c(C)c1C (stereo unspecified) | -4 | -15 | 3 | -5 | -7 | 6
CSCc1nnc(NC(=O)c2ccc(S(=O)(=O)N(C)C)cc2)o1 | 19* | 5 | 13 | -1 | 0 | -1
O=c1c(Cl)c(N2CCNCC2)cnn1C12CC3CC(CC(C3)C1)C2 | -6 | 35* | 11 | -8 | -11 | -21
O=C(C[N+]1(CC#Cc2ccccc2)CCOCC1)c1ccccc1 | 4 | -4 | 0 | -16 | -12 | -4
Cc1cc2nc(CS(=O)(=O)c3ccccc3)cc(=O)n2[nH]1 | -6 | -4 | -6 | -7 | -5 | 4
COc1ccc(S(=O)(=O)N2CCC(N3CCN(Cc4ccccc4)CC3)CC2)cc1 | -15 | 84* | 45* | -13 | -11 | -35
COc1ccc(OC)c(C2CC(=O)N3CN(c4ccccc4F)CSC3=C2C#N)c1 (stereo unspecified) | 22* | -7 | -13 | -6 | -1 | 3
COc1cc(C2C3=C(COC3=O)Oc3cc4c(cc32)OCO4)ccc1OC(C)=O (stereo unspecified) | -9 | -4 | 7 | -5 | -4 | 1
COc1ccc(N2C(=O)CCC(C(=O)O)C2c2ccc(OC)c(OC)c2)cc1 (stereo unspecified) | 2 | 3 | -1 | -5 | -2 | 5
Cc1c(N2C(=O)/C(=C\C3CC=CCC3)SC2=S)c(=O)n(-c2ccccc2)n1C (stereo unspecified) | -1 | 62* | 11 | -8 | -15 | -26
CN(C)c1nn(C(=O)Nc2cccc(C(F)(F)F)c2)cc1-c1ccccc1 | -15 | 9 | 36* | 1 | 5 | -1
CC1(C)CC(NC(=O)N2c3ccccc3Sc3ccccc32)CC(C)(C)N1 | -6 | 50* | -4 | -8 | -21 | -24
COc1ccc(NC(=O)NCCCN2CCC(Cc3ccccc3)CC2)cc1 | -3 | -1 | 3 | -8 | -11 | -2
Cc1cccc(C)c1NC(=O)C1(NC(=O)C2CCCN2C(=O)OC(C)(C)C)CCCCC1 (stereo unspecified) | -6 | -3 | 3 | -7 | -1 | 4
